Paper PMC3472128 (Structure (London, England : 1993), 2012)
“Also recorded” adds a separate entry of the source. Blank lines part the entries; values can stand above or below the substance they belong to.

Tests used:
[1] = target: four independent Nedd4L WW domains; experiment: ITC, Smad7 peptide vs independent Nedd4L WW domains; type: binding, human; settings: each of the four independent WW domains, values shown in Figure 1B only
[2] = system: three possible Nedd4L WW-WW pairs; experiment: ITC, Smad7 peptide vs Nedd4L WW-WW pairs; type: binding, human
Nedd4L WW2-WW3 pair = experiment: ITC, Smad7 peptide vs Nedd4L WW2-WW3 pair; type: binding, human
[3] = system: Nedd4L WW2-WW3 mutant constructs (bind only one PY site); experiment: ITC, Smad7 peptide vs Nedd4L WW2-WW3 mutant constructs; type: binding, human; settings: two WW2-WW3 mutant constructs that bind only one PY site
Nedd4L WW domains = experiment: ITC, preferred Nedd4L WW domain for Smad7 peptide; type: binding, human
[4] = target: Nedd4L WW2 domain Arg380Glu (Homo sapiens, UniProt Q96PU5, R400E); experiment: ITC, Smad7 peptide vs Nedd4L WW2 Arg380Glu; type: binding
[5] = target: Nedd4L WW2 domain Lys378Glu (Homo sapiens, UniProt Q96PU5, K398E); experiment: ITC, Smad7 peptide vs Nedd4L WW2 Lys378Glu; type: binding
[6] = target: Nedd4L WW2 domain Lys378/Arg380 to Glu (Homo sapiens, UniProt Q96PU5, K398E/R400E); experiment: ITC, Smad7 peptide vs Nedd4L WW2 double mutant; type: binding
Smurf1 WW2 [7] = target: T1, Smurf1 WW2 (Homo sapiens, UniProt Q9HCE7); experiment: ITC, Smad7 peptide vs Smurf1 WW2; type: binding
Smurf1 WW1 [8] = experiment: ITC, Smad7 peptide vs Smurf1 WW1; type: binding, human
Smurf1 WW1-WW2 [9] = target: T2, Smurf1 WW1-WW2 (Homo sapiens, UniProt Q9HCE7); experiment: ITC, Smad7 peptide vs Smurf1 WW1-WW2 pair; type: binding
T2 sequence (Q9HCE7 233-314 isoform Q9HCE7-2): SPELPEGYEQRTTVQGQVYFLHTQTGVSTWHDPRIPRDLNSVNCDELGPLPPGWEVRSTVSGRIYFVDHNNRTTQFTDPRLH
In short: (§1)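 Nano ITC was run at 5, 15 and 25 °C, in Tris and in ammonium acetate at pH 7. Kd and stoichiometry come from fits. Each run was done at least three times with two protein expression batches.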

Smurf2 WW2 = experiment: ITC, Smad7 peptide vs Smurf2 WW2; type: binding, human
Smurf2 WW2-WW3 [10] = target: T3, Smurf2 WW2-WW3 (Homo sapiens, UniProt Q9HAU4); experiment: ITC, Smad7 peptide vs Smurf2 WW2-WW3 pair; type: binding
In short: as §1

Smurf1 WW1-WW2 Arg243Ala = experiment: ITC, Smad7 peptide vs Smurf1 WW1-WW2 Arg243Ala; type: binding, human
Smurf1 WW1-WW2 Gln249Glu = experiment: ITC, Smad7 peptide vs Smurf1 WW1-WW2 Gln249Glu; type: binding, human
[11] = system: Smurf1 WW1-WW2 Gln247 and Gln249 to Glu; experiment: ITC, Smad7 peptide vs Smurf1 WW1-WW2 Gln247 and Gln249 to Glu; type: binding, human
Smurf1 WW1-WW2 Arg243Glu = experiment: ITC, Smad7 peptide vs Smurf1 WW1-WW2 Arg243Glu; type: binding, human
[12] = target: Smurf1 WW2 domain Arg295Glu (Homo sapiens, UniProt Q9HCE7, R321E); experiment: ITC, Smad7 peptide vs Smurf1 WW2 Arg295Glu; type: binding
Smurf2 WW3 domain R312E = Smurf2 WW3 domain R312E (Homo sapiens, UniProt Q9HAU4, R312E); experiment: ITC, Smad7 peptide vs Smurf2 WW3 R312E; type: binding
YAP WW1 domain = YAP WW1 domain (Homo sapiens, UniProt P46937); experiment: ITC, Smad7 peptide vs YAP WW1; type: binding
YAP WW2 = experiment: ITC, Smad7 peptide vs YAP WW2; type: binding, human; settings: 15°C, weaker than YAP WW1
YAP WW1-WW2 pair = YAP WW1-WW2 pair (Homo sapiens, UniProt P46937); experiment: ITC, YAP WW1-WW2 pair; type: binding
Smurf1 WW2 [13] = target: T1, Smurf1 WW2; experiment: IM-MS, Smurf1 WW2 dimer population; type: binding
In short: (§2)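 Traveling-wave ion mobility–mass spectrometry was run on the recombinant Smurf WW protein mixed with the Smad7 peptide. Monomer, dimer and trimer species carrying zero to three ligands were assigned by specific ionisation mass and characteristic drift time.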

Smurf1 WW1 [14] = experiment: IM-MS, Smurf1 WW1 dimer population; type: binding, human
In short: as §2

Smurf1 WW1-WW2 [15] = target: T2, Smurf1 WW1-WW2; experiment: IM-MS, complexes of Smurf1 WW1-WW2 with Smad7 peptide; type: binding; settings: protein concentrations used in ITC (30–50 μM)
Smurf2 WW2-WW3 [16] = target: T3, Smurf2 WW2-WW3; experiment: IM-MS, complexes of Smurf2 WW2-WW3 with Smad7 peptide; type: binding; settings: protein concentrations used in ITC (30–50 μM)
Smurf1 WW1-WW2 pair = experiment: NMR, Smad7 peptide binding to Smurf1; set-up: species or system human; settings: triple resonance NMR; 285 K/298 K
Smurf2 = experiment: NMR, Smad7 peptide binding to Smurf2; set-up: species or system human; settings: triple resonance NMR; 285 K/298 K
HA-YAP = experiment: Immunoprecipitation of Smad7 with HA-YAP in HEK293T cells; type: cell-based, human; settings: full-length Smad7 wild type or variants with HA-YAP
In short: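 HEK293T cells were transfected with epitope-tagged constructs (HA-YAP with full-length Smad7 wild type or variants) and treated where indicated with TGF-β1 at 100 pM. Lysates were immunoprecipitated with anti-Flag antibody, then immunoblotted with antibodies against the tags.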

T3 sequence (Q9HAU4 250-333 limits assumed): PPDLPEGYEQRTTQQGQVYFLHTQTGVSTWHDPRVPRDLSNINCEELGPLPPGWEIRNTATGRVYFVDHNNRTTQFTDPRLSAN
YAP WW1-WW2 pair, sequence (P46937 163-266 limits assumed): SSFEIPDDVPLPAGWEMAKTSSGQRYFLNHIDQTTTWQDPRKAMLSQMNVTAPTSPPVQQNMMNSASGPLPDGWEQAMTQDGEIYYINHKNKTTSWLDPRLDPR
Smurf1 WW2 domain Arg295Glu, sequence (Q9HCE7 303-340 R321E limits assumed): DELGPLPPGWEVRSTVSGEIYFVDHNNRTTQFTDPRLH
YAP WW1 domain, sequence (P46937 163-206): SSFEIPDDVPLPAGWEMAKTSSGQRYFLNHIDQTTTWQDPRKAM
Nedd4L WW2 domain Lys378/Arg380 to Glu, sequence (Q96PU5 384-423 K398E/R400E): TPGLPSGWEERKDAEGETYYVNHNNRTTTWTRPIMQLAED
Nedd4L WW2 domain Arg380Glu, sequence (Q96PU5 384-423 R400E): as the sequence (Q96PU5 384-423 K398E/R400E) above, with E15K counted along it
Smurf2 WW3 domain R312E, sequence (Q9HAU4 297-333 R312E limits assumed): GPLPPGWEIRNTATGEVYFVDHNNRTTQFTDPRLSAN
Nedd4L WW2 domain Lys378Glu, sequence (Q96PU5 384-423 K398E): as the sequence (Q96PU5 384-423 K398E/R400E) above, with E17R counted along it

- dissociation constants [1]: in the μM range
- dissociation constants ([2]; three possible WW-WW pairs, values shown in Figure 1B only): in the μM range
- Kd [4]: 15.4 ± 3.5 µM
- Kd [5]: 23.5 ± 1.5 µM
- Kd [6]: 27.3 ± 2.2 µM
- Kd (Smurf1 WW2 [7]): 4.1 ± 0.6 µM
- stoichiometry (Smurf1 WW2 [7]; ITC, independent WW2, 15 °C, Tris buffer): 1
- stoichiometry (Smurf1 WW1-WW2 [9]; ITC, 15 °C, Tris buffer): 0.7
- stoichiometry (Smurf1 WW1-WW2 [9]; ITC, all temperatures): < 1
- Kd (Smurf1 WW1-WW2 [9]; affinity (KD), ITC, 15 °C, Tris buffer (Figure 1C), at least three times, two protein expression batches): 1.7 ± 0.3 µM
- affinity increase due to the WW domain pair (Smurf1 WW1-WW2 [9]; pair versus Smurf1 WW2 at a given temperature): about 2 fold
- stoichiometry (Smurf2 WW2-WW3 [10]; ITC, all temperatures): < 1
- Kd (Smurf2 WW2-WW3 [10]; affinity (KD), ITC, 15 °C): 1.7 ± 0.3 µM
- affinity increase due to the WW domain pair (Smurf2 WW2-WW3 [10]; pair versus Smurf2 WW3 at a given temperature): about 2 fold
- Kd [12]: 48.6 ± 6.4 µM
- decrease of binding affinity ([12]; R295E versus wild type): approximately 8 fold
- Kd (Smurf2 WW3 domain R312E): 34.2 ± 1.6 µM
- Kd (YAP WW1 domain): 6.9 ± 0.28 µM
- preferred WW domain (YAP WW1 domain; ITC, 15°C): YAP WW1 domain preferentially binds
- Kd (YAP WW1-WW2 pair): 9.8 ± 0.9 µM
- stoichiometry N (YAP WW1-WW2 pair; ITC, 15°C): 1
- dimer population in the presence of peptide (Smurf1 WW2 [13]): reduced
- WW domain used for interaction (Smurf1 WW1-WW2 pair): using the WW2 domain
- WW domain used for interaction (Smurf2): the WW3 for Smurf2
Substance: Ac-ELESPPPPYSRYPMD-NH2 [Smad7 peptide]
- effect of domain pairs on affinity ([2]; in vitro, versus single domains): does not increase the affinity in vitro
- stoichiometry (peptide per protein) (Nedd4L WW2-WW3 pair): two equivalents of peptide per protein
- peptide affinity [3]: close to those of the single domains
- preferred WW domain (Nedd4L WW domains): preferentially uses WW2
- affinity (Smurf1 WW1 [8]): very low affinity
- affinity (Smurf2 WW2): very low affinity
- reduction of affinity (Smurf1 WW1-WW2 Arg243Ala): 3 fold
- reduction of affinity (Smurf1 WW1-WW2 Gln249Glu): 3 fold
- reduction of affinity [11]: 3 fold
- reduction of affinity (Smurf1 WW1-WW2 Arg243Glu): 10 fold
- dissociation constant relative to WW1 (YAP WW2): 9 fold
- affinity, WW1-WW2 pair versus independent WW1 (YAP WW1-WW2 pair; ITC): binds slightly worse than the isolated WW1
- dimer population in the presence of peptide (Smurf1 WW1 [14]): unaffected
- species detected (Smurf1 WW1-WW2 [15]): monomeric complexes, protein dimers bound to only one ligand, dimers bound to two ligands and higher order species; also recorded: dimers with one or with two bound ligands and trimers
- species detected (Smurf2 WW2-WW3 [16]): dimers with one or with two bound ligands and trimers

Substance: Smad7: full-length protein Smad7 (wild type), flag epitope-tagged, expressed in HEK293T
- binding to HA-YAP in immunoprecipitation (HA-YAP): binding is observed
